Measured values: ChEMBL document CHEMBL1142707, “Bisaryloxime ethers as potent inhibitors of transthyretin amyloid fibril formation” (J Med Chem, 2005)

What was measured:
[1] = target: Transthyretin (Homo sapiens) (UniProt P02766); experiment: Percentage of WT-TTR (3.6 uM) amyloid fibril formation at pH 4.4 upon incubation with the compound (7.2 uM)
Summary of the method: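 WT-TTR (7.2 µM, 0.4 mg/mL) in 10 mM phosphate pH 7.2, 100 mM KCl, 1 mM EDTA was preincubated 30 min at 37 °C with inhibitor added from a 1.44 mM DMSO stock. An equal volume of 200 mM acetate pH 4.2 brought the sample to pH 4.4 (3.6 µM TTR, 7.2 µM compound final). Left 72 h at 37 °C, vortexed, turbidity read at 350 and 400 or 500 nm. Run in duplicate or triplicate.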

[2] = target: Transthyretin (Homo sapiens) (UniProt P02766); experiment: Binding stoichiometry to TTR in human blood plasma determined by antibody capture/HPLC method; format: cell-free
Summary of the method: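 Human blood plasma spiked to 10.8 µM test compound from a 2.16 mM DMSO stock and incubated 24 h at 37 °C. Plasma was precleared with plain Sepharose for 1 h at 4 °C, then split into three aliquots for anti-TTR antibody-resin capture (20 min, 4 °C) in 10 mM Tris pH 8.0, 140 mM NaCl. Resin washed, eluted with 100 mM triethylamine pH 11.5, eluate analysed by HPLC for compound:TTR stoichiometry.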

[3] = target: Transthyretin (Homo sapiens) (UniProt P02766); experiment: Percentage compound remaining at the conclusion of the acid-mediated fibril formation assay (72 h) in absence of TTR, assay conditions, compound (7.2 uM), pH 4.4, 37C
Summary of the method: (§1)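 Compound at 7.2 µM was incubated in the dark with or without 3.6 µM WT-TTR under acid fibril conditions (pH 4.4, 37 °C, 72 h). Analytical RP-HPLC peak area of the compound at the end was compared with the area at the start. Measurement error stated as 4%.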

[4] = target: Transthyretin (Homo sapiens) (UniProt P02766); experiment: Percentage compound remaining at the conclusion of the acid-mediated fibril formation assay (72 h), assay conditions compound (7.2 uM), WT-TTR (3.6 uM, pH 4.4, 37C); summary of the method: as §1

SMILES	Formation [1]	Binding stoichiometry [2]	Activity [3]	Activity [4]
FC(F)(F)c1cccc(O/N=C/c2ccccc2)c1	83%	–	–	–
Clc1cccc(Cl)c1/C=N/Oc1ccccc1	63%	–	–	–
FC(F)(F)c1ccc(/C=N/Oc2ccccc2C(F)(F)F)cc1	81%	–	–	–
O=C(O)c1ccccc1O/N=C/c1c(Cl)cccc1Cl	59%	–	–	–
O=C(O)c1ccccc1/C=N/Oc1ccccc1	91%	–	–	–
Clc1cc(Cl)cc(O/N=C/c2ccccc2)c1	39%	–	–	–
FC(F)(F)c1ccccc1/C=N/Oc1ccccc1	65%	–	–	–
FC(F)(F)c1cccc(/C=N/Oc2ccccc2)c1	92%	–	–	–
O=C(O)c1ccccc1/C=N/Oc1ccccc1C(F)(F)F	75%	–	–	–
Oc1c(I)cc(/C=N/Oc2ccccc2C(F)(F)F)cc1I	1%	1.71	89%	100%
FC(F)(F)c1ccc(/C=N/Oc2cccc(C(F)(F)F)c2)cc1	93%	–	–	–
FC(F)(F)c1cccc(O/N=C/c2cc(Cl)cc(Cl)c2)c1	72%	–	–	–
O=C(O)c1ccccc1O/N=C/c1cc(Br)c(O)c(Br)c1	0%	< 0.5	–	–
O=C(O)c1ccccc1O/N=C/c1ccccc1	91%	–	–	–
FC(F)(F)c1cccc(/C=N/Oc2ccccc2C(F)(F)F)c1	57%	–	–	–
O=C(O)c1ccccc1O/N=C/c1cccc(C(F)(F)F)c1	74%	–	–	–
Clc1cc(Cl)cc(O/N=C/c2c(Cl)cccc2Cl)c1	62%	–	–	–
Oc1c(Br)cc(/C=N/Oc2cc(Cl)cc(Cl)c2)cc1Br	3%	0.69	–	–
FC(F)(F)c1ccccc1O/N=C/c1cc(Cl)cc(Cl)c1	33%	–	–	–
Oc1c(I)cc(/C=N/Oc2ccccc2)cc1I	0%	0.89	24%	79%
Oc1c(Br)cc(/C=N/Oc2cccc(C(F)(F)F)c2)cc1Br	4%	1.17	–	–
O=C(O)c1cccc(O/N=C/c2ccccc2C(=O)O)c1	94%	–	–	–

SMILES	Formation [1]	Binding stoichiometry [2]	Activity [3]	Activity [4]
O=C(O)c1ccccc1O/N=C/c1cc(Cl)cc(Cl)c1	1%	< 0.5	4%	74%
O=C(O)c1cccc(/C=N/Oc2ccccc2C(=O)O)c1	87%	–	–	–
Oc1c(Br)cc(/C=N/Oc2ccccc2C(F)(F)F)cc1Br	1%	1.86	78%	98%
O=C(O)c1ccccc1O/N=C/c1cc(I)c(O)c(I)c1	0%	< 0.5	–	–
Clc1cc(Cl)cc(/C=N/Oc2cc(Cl)cc(Cl)c2)c1	63%	–	–	–
O=C(O)c1ccccc1/C=N/Oc1cccc(C(F)(F)F)c1	84%	–	–	–
FC(F)(F)c1ccccc1O/N=C/c1ccccc1	56%	–	–	–
FC(F)(F)c1ccccc1/C=N/Oc1ccccc1C(F)(F)F	83%	–	–	–
O=C(O)c1ccccc1O/N=C/c1ccccc1C(F)(F)F	34%	–	–	–
FC(F)(F)c1cccc(O/N=C/c2ccccc2C(F)(F)F)c1	83%	–	–	–
FC(F)(F)c1ccccc1/C=N/Oc1cc(Cl)cc(Cl)c1	32%	–	–	–
FC(F)(F)c1cccc(/C=N/Oc2cccc(C(F)(F)F)c2)c1	83%	–	–	–
FC(F)(F)c1ccccc1O/N=C/c1c(Cl)cccc1Cl	15%	–	–	–
Oc1c(Br)cc(/C=N/Oc2ccccc2)cc1Br	0%	1.02	8%	76%
Oc1c(I)cc(/C=N/Oc2cccc(C(F)(F)F)c2)cc1I	4%	1.02	–	–
Oc1c(I)cc(/C=N/Oc2cc(Cl)cc(Cl)c2)cc1I	4%	0.55	–	–
FC(F)(F)c1cccc(O/N=C/c2c(Cl)cccc2Cl)c1	21%	–	–	–
Clc1cc(Cl)cc(/C=N/Oc2ccccc2)c1	56%	–	–	–
FC(F)(F)c1cccc(/C=N/Oc2cc(Cl)cc(Cl)c2)c1	55%	–	–	–
FC(F)(F)c1ccc(/C=N/Oc2ccccc2)cc1	98%	–	–	–
C(=N\Oc1ccccc1)/c1ccccc1	96%	–	–	–

Second part, the compound after the results:

Formation [1]	Binding stoichiometry [2]	Activity [3]	Activity [4]	SMILES
90%	–	–	–	O=C(O)c1ccccc1O/N=C/c1ccc(C(F)(F)F)cc1
97%	–	–	–	O=C(O)c1ccc(O/N=C/c2ccccc2C(=O)O)cc1
0%	< 0.5	88%	81%	O=C(O)c1ccc(O/N=C/c2cc(Br)c(O)c(Br)c2)cc1
78%	–	–	–	O=C(O)c1ccccc1O/N=C/c1cc(F)cc(F)c1
0%	< 0.5	81%	77%	O=C(O)c1cccc(O/N=C/c2cc(I)c(O)c(I)c2)c1
77%	–	–	–	O=C(O)c1ccc(/C=N/Oc2ccccc2)cc1
0%	< 0.5	–	–	O=C(O)c1cccc(O/N=C/c2cc(Br)c(O)c(Br)c2)c1
9%	< 0.5	–	–	O=C(O)c1cccc(/C=N/Oc2cccc(C(F)(F)F)c2)c1
0%	< 0.5	–	–	O=C(O)c1cccc(O/N=C/c2cc(Cl)cc(Cl)c2)c1
84%	–	–	–	O=C(O)c1ccccc1/C=N/Oc1cc(F)cc(F)c1
24%	–	–	–	Fc1cc(F)cc(O/N=C/c2c(Cl)cccc2Cl)c1
94%	–	–	–	Fc1cc(F)cc(/C=N/Oc2cc(F)cc(F)c2)c1
61%	–	–	–	Fc1cc(F)cc(/C=N/Oc2cc(Cl)cc(Cl)c2)c1
46%	–	–	–	O=C(O)c1ccc(/C=N/Oc2ccc(C(=O)O)cc2)cc1
9%	< 0.5	–	–	O=C(O)c1ccc(/C=N/Oc2cc(F)cc(F)c2)cc1
15%	–	–	–	O=C(O)c1cccc(/C=N/Oc2cccc(C(=O)O)c2)c1
68%	–	–	–	FC(F)(F)c1ccc(/C=N/Oc2cc(Cl)cc(Cl)c2)cc1
87%	–	–	–	Fc1cc(F)cc(O/N=C/c2ccccc2)c1
86%	–	–	–	Fc1cc(F)cc(O/N=C/c2cccc(C(F)(F)F)c2)c1
30%	–	–	–	O=C(O)c1ccccc1/C=N/Oc1cc(Cl)cc(Cl)c1
0%	1.31	79%	84%	O=C(O)c1ccc(O/N=C/c2ccccc2C(F)(F)F)cc1
3%	0.56	–	–	O=C(O)c1cccc(/C=N/Oc2cc(Cl)cc(Cl)c2)c1
12%	–	–	–	O=C(O)c1ccc(/C=N/Oc2cccc(C(F)(F)F)c2)cc1
90%	–	–	–	Fc1cc(F)cc(O/N=C/c2cc(Cl)cc(Cl)c2)c1
71%	–	–	–	Fc1cc(F)cc(O/N=C/c2ccccc2C(F)(F)F)c1
6%	1.07	–	–	O=C(O)c1cccc(/C=N/Oc2ccccc2C(F)(F)F)c1

Formation [1]	Binding stoichiometry [2]	Activity [3]	Activity [4]	SMILES
27%	–	–	–	O=C(O)c1cccc(O/N=C/c2cccc(C(F)(F)F)c2)c1
79%	–	–	–	O=C(O)c1cccc(/C=N/Oc2ccccc2)c1
0%	0.81	85%	81%	O=C(O)c1ccc(O/N=C/c2c(Cl)cccc2Cl)cc1
9%	0.53	–	–	O=C(O)c1ccc(O/N=C/c2cc(Cl)cc(Cl)c2)cc1
6%	< 0.5	–	–	O=C(O)c1cccc(/C=N/Oc2cc(F)cc(F)c2)c1
1%	1	20%	88%	O=C(O)c1cccc(O/N=C/c2ccccc2C(F)(F)F)c1
83%	–	–	–	O=C(O)c1cccc(O/N=C/c2ccc(C(F)(F)F)cc2)c1
13%	–	–	–	O=C(O)c1ccc(O/N=C/c2cccc(C(=O)O)c2)cc1
50%	–	–	–	O=C(O)c1cccc(O/N=C/c2ccccc2)c1
31%	–	–	–	O=C(O)c1ccc(/C=N/Oc2cccc(C(=O)O)c2)cc1
50%	–	–	–	O=C(O)c1ccc(O/N=C/c2cccc(C(F)(F)F)c2)cc1
88%	–	–	–	Fc1cc(F)cc(/C=N/Oc2cccc(C(F)(F)F)c2)c1
87%	–	–	–	O=C(O)c1ccc(/C=N/Oc2ccccc2C(=O)O)cc1
75%	–	–	–	Fc1cc(F)cc(/C=N/Oc2ccccc2C(F)(F)F)c1
9%	0.78	–	–	O=C(O)c1ccc(/C=N/Oc2cc(Cl)cc(Cl)c2)cc1
95%	–	–	–	Fc1cc(F)cc(/C=N/Oc2ccccc2)c1
18%	–	–	–	O=C(O)c1ccc(O/N=C/c2cc(F)cc(F)c2)cc1
94%	–	–	–	O=C(O)c1ccc(O/N=C/c2ccc(C(F)(F)F)cc2)cc1
77%	–	–	–	Fc1cc(F)cc(O/N=C/c2ccc(C(F)(F)F)cc2)c1
8%	< 0.5	–	–	O=C(O)c1cccc(O/N=C/c2cc(F)cc(F)c2)c1
3%	1.42	–	–	Oc1c(Br)cc(/C=N/Oc2cc(F)cc(F)c2)cc1Br
1%	< 0.5	91%	83%	O=C(O)c1ccc(O/N=C/c2cc(I)c(O)c(I)c2)cc1
1%	0.71	–	–	O=C(O)c1cccc(O/N=C/c2c(Cl)cccc2Cl)c1
3%	1.83	–	–	Oc1c(I)cc(/C=N/Oc2cc(F)cc(F)c2)cc1I
32%	–	–	–	O=C(O)c1ccc(O/N=C/c2ccccc2)cc1
